A word on the EC50: it is the midpoint of the concentration-response curve.

For assay [1], the system named is Hepatitis C virus. The assay is described as follows: Selectivity ratio of EC50 for Hepatitis C virus genotype 1b N expressing NS3 D168V mutant infected in human HuH7 cells to EC50 for Hepatitis C virus genotype 1b N expressing wild type NS3 infected in human HuH7 cells. The format is functional, Hepacivirus hominis, genotype 1b strain N, Huh-7. The procedure, abridged: (§1)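 Change in resistance: mutant replicon EC50 divided by wild-type 1b N replicon EC50 for the same drug. Both EC50s come from 4-day transient-replication assays in electroporated Huh7 cells with a firefly luciferase read-out, fitted from triplicate-well means. Mean of at least three experiments.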

Assay [2] relates to Hepatitis C virus. The assay is described as follows: Selectivity ratio of EC50 for Hepatitis C virus genotype 1b N expressing NS3 A156T mutant infected in human HuH7 cells to EC50 for Hepatitis C virus genotype 1b N expressing wild type NS3 infected in human HuH7 cells. It counts as functional, Hepacivirus hominis, genotype 1b strain N, Huh-7. A digest of the protocol:
as §1

The subject of assay [3] is Hepatitis C virus. The assay can be described thus: Selectivity ratio of EC50 for Hepatitis C virus genotype 1b N expressing NS3 D168V mutant infected in human HuH7 cells to EC50 for Hepatitis C virus genotype 1b N expressing wild type NS3 infected in human HuH7 cells at 10 nM. It counts as functional, Hepacivirus hominis, genotype 1b strain N, Huh-7.
For assay [4], the system named is Hepatitis C virus. The assay is described as follows: Selectivity ratio of EC50 for Hepatitis C virus genotype 1b N expressing NS3 A156S mutant infected in human HuH7 cells to EC50 for Hepatitis C virus genotype 1b N expressing wild type NS3 infected in human HuH7 cells. The format is functional, Hepacivirus hominis, genotype 1b strain N, Huh-7. The procedure, abridged: as §1

Assay [5] concerns Hepatitis C virus. The assay can be described thus: Selectivity ratio of EC50 for Hepatitis C virus genotype 1b N expressing NS3 V36M mutant infected in human HuH7 cells to EC50 for Hepatitis C virus genotype 1b N expressing wild type NS3 infected in human HuH7 cells. The format is functional, Hepacivirus hominis, genotype 1b strain N, Huh-7. The procedure, abridged: as §1
For assay [6], the system named is Hepatitis C virus. The assay can be described thus: Selectivity ratio of EC50 for Hepatitis C virus genotype 1b N expressing NS3 V170A mutant infected in human HuH7 cells to EC50 for Hepatitis C virus genotype 1b N expressing wild type NS3 infected in human HuH7 cells. It counts as functional, Hepacivirus hominis, genotype 1b strain N, Huh-7. The procedure, abridged: as §1

The test system of assay [7] is Hepatitis C virus. The assay can be described thus: Selectivity ratio of EC50 for Hepatitis C virus genotype 1b N expressing NS3 D168V mutant infected in human HuH7 cells to EC50 for Hepatitis C virus genotype 1b N expressing wild type NS3 infected in human HuH7 cells at 100 nM. It counts as functional, Hepacivirus hominis, genotype 1b strain N, Huh-7.
The subject of assay [8] is Hepatitis C virus. The assay can be described thus: Selectivity ratio of EC50 for Hepatitis C virus genotype 1b N expressing NS3 R155Q mutant infected in human HuH7 cells to EC50 for Hepatitis C virus genotype 1b N expressing wild type NS3 infected in human HuH7 cells at 10 nM. The format is functional, Hepacivirus hominis, genotype 1b strain N, Huh-7.
Assay [9] concerns Hepatitis C virus. The assay is described as follows: Selectivity ratio of EC50 for Hepatitis C virus genotype 1b N expressing NS3 D168A mutant infected in human HuH7 cells to EC50 for Hepatitis C virus genotype 1b N expressing wild type NS3 infected in human HuH7 cells. The format is functional, Hepacivirus hominis, genotype 1b strain N, Huh-7. A digest of the protocol: as §1

The test system of assay [10] is Hepatitis C virus. The assay can be described thus: Selectivity ratio of EC50 for Hepatitis C virus genotype 1b N expressing NS3 V170A mutant infected in human HuH7 cells to EC50 for Hepatitis C virus genotype 1b N expressing wild type NS3 infected in human HuH7 cells at 100 nM. It counts as functional, Hepacivirus hominis, genotype 1b strain N, Huh-7.
Assay [11] relates to Hepatitis C virus. The assay is described as follows: Selectivity ratio of EC50 for Hepatitis C virus genotype 1b N expressing NS3 A156T mutant infected in human HuH7 cells to EC50 for Hepatitis C virus genotype 1b N expressing wild type NS3 infected in human HuH7 cells at 100 nM. The format is functional, Hepacivirus hominis, genotype 1b strain N, Huh-7.
Assay [12] relates to Hepatitis C virus. The assay can be described thus: Selectivity ratio of EC50 for Hepatitis C virus genotype 1b N expressing NS3 R155K mutant infected in human HuH7 cells to EC50 for Hepatitis C virus genotype 1b N expressing wild type NS3 infected in human HuH7 cells at 100 nM. It counts as functional, Hepacivirus hominis, genotype 1b strain N, Huh-7.
Assay [13] has as its system Hepatitis C virus. The assay is described as follows: Selectivity ratio of EC50 for Hepatitis C virus genotype 1b N expressing NS3 R155Q mutant infected in human HuH7 cells to EC50 for Hepatitis C virus genotype 1b N expressing wild type NS3 infected in human HuH7 cells at 100 nM. The format is functional, Hepacivirus hominis, genotype 1b strain N, Huh-7.
The test system of assay [14] is Hepatitis C virus. The assay is described as follows: Selectivity ratio of EC50 for Hepatitis C virus genotype 1b N expressing NS3 A156T mutant infected in human HuH7 cells to EC50 for Hepatitis C virus genotype 1b N expressing wild type NS3 infected in human HuH7 cells at 10 nM. The format is functional, Hepacivirus hominis, genotype 1b strain N, Huh-7.
The test system of assay [15] is Hepatitis C virus. The assay can be described thus: Selectivity ratio of EC50 for Hepatitis C virus genotype 1b N expressing NS3 R155K mutant infected in human HuH7 cells to EC50 for Hepatitis C virus genotype 1b N expressing wild type NS3 infected in human HuH7 cells at 10 nM. The format is functional, Hepacivirus hominis, genotype 1b strain N, Huh-7.
Assay [16] deals with Hepatitis C virus. The assay is described as follows: Selectivity ratio of EC50 for Hepatitis C virus genotype 1b N expressing NS3 R155K mutant infected in human HuH7 cells to EC50 for Hepatitis C virus genotype 1b N expressing wild type NS3 infected in human HuH7 cells. It counts as functional, Hepacivirus hominis, genotype 1b strain N, Huh-7. The procedure, abridged:
as §1

Assay [17] deals with Hepatitis C virus. The assay can be described thus: Selectivity ratio of EC50 for Hepatitis C virus genotype 1b N expressing NS3 A156V mutant infected in human HuH7 cells to EC50 for Hepatitis C virus genotype 1b N expressing wild type NS3 infected in human HuH7 cells. The format is functional, Hepacivirus hominis, genotype 1b strain N, Huh-7. The procedure, abridged: as §1

Assay [18] concerns Hepatitis C virus. The assay can be described thus: Selectivity ratio of EC50 for Hepatitis C virus genotype 1b N expressing NS3 V36M/R155K double mutant infected in human HuH7 cells to EC50 for Hepatitis C virus genotype 1b N expressing wild type NS3 infected in human HuH7 cells. It counts as functional, Hepacivirus hominis, genotype 1b strain N, Huh-7. A digest of the protocol:
as §1

Assay [19] relates to Hepatitis C virus. The assay is described as follows: Selectivity ratio of EC50 for Hepatitis C virus genotype 1b N expressing NS3 R155Q mutant infected in human HuH7 cells to EC50 for Hepatitis C virus genotype 1b N expressing wild type NS3 infected in human HuH7 cells. The format is functional, Hepacivirus hominis, genotype 1b strain N, Huh-7. A digest of the protocol: as §1

The test system of assay [20] is Hepatitis C virus. The assay is described as follows: Selectivity ratio of EC50 for Hepatitis C virus genotype 1b N expressing NS3 V170A mutant infected in human HuH7 cells to EC50 for Hepatitis C virus genotype 1b N expressing wild type NS3 infected in human HuH7 cells at 10 nM. The format is functional, Hepacivirus hominis, genotype 1b strain N, Huh-7.
For assay [21], the system named is Hepatitis C virus. The assay can be described thus: Antiviral activity against wild-type Hepatitis C virus genotype 1b N infected in human Huh7 cells. The format is functional, organism-based, Hepacivirus hominis. As to conditions: genotype 1b strain N, Huh-7. The procedure, abridged:
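Transient replication: firefly-luciferase replicon RNA (genotype 1b N strain) transcribed in vitro and electroporated into Huh7 cells, plated in DMEM with 10% FBS. Luciferase read at 4 h to gauge transfection/translation. Drug dilutions added to a second plate set, incubated 4 days at 37°C, then luciferase measured. Triplicate samples per experiment; EC50 fitted from means; at least three experiments.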

In assay [22] the test system is Hepatitis C virus. The assay can be described thus: Selectivity ratio of EC50 for Hepatitis C virus genotype 1b N expressing NS3 T54A mutant infected in human HuH7 cells to EC50 for Hepatitis C virus genotype 1b N expressing wild type NS3 infected in human HuH7 cells. The format is functional, Hepacivirus hominis, genotype 1b strain N, Huh-7. A digest of the protocol:
as §1

The subject of assay [23] is Hepatitis C virus. The assay is described as follows: Selectivity ratio of EC50 for Hepatitis C virus genotype 1b N expressing NS3 R155K mutant infected in human HuH7 cells to EC50 for Hepatitis C virus genotype 1b N expressing wild type NS3 infected in human HuH7 cells at >10 nM. It counts as functional, Hepacivirus hominis, genotype 1b strain N, Huh-7.

With `COc1ccc2c(O[C@@H]3C[C@H]4C(=O)N[C@]5(C(=O)O)C[C@H]5/C=C\CCCCC[C@H](NC(=O)OC5CCCC5)C(=O)N4C3)cc(-c3csc(NC(C)C)n3)nc2c1` [CILUPREVIR], the “Ratio EC50” value in the assay on Hepatitis C virus [1] is on record as 193.6; in the assay on Hepatitis C virus [2] it was 366.6; with Hepatitis C virus [3] it was 7; in the assay with Hepatitis C virus [4], 28; in the assay on Hepatitis C virus [5] it was 0.8; in the assay on Hepatitis C virus [6] it was 1.5. Further, the “Ratio EC50” value in the assay with Hepatitis C virus [7] was found to be 660; in the assay on Hepatitis C virus [8], 7; with Hepatitis C virus [9], 63.3; in the assay on Hepatitis C virus [10], 660; in the assay with Hepatitis C virus [11], 660; in the assay on Hepatitis C virus [12] it was 660. Moreover, the “Ratio EC50” value is 660 with Hepatitis C virus [13]; 7 in the assay on Hepatitis C virus [14]; 7 in the assay with Hepatitis C virus [15]; 147.5 in the assay on Hepatitis C virus [16]; 445 in the assay on Hepatitis C virus [17]; 139.9 in the assay with Hepatitis C virus [18]. Further, the “Ratio EC50” value stood at 29.6 in the assay with Hepatitis C virus [19], 7 with Hepatitis C virus [20] and 0.6 in the assay on Hepatitis C virus [22]. In addition, a half-maximal effect in the assay with Hepatitis C virus [21] (EC50) was put at 1.5 nM.

For the compound `CC(C)(C)OC(=O)N[C@H]1CCCCC/C=C\[C@@H]2C[C@@]2(C(=O)NS(=O)(=O)C2CC2)NC(=O)[C@@H]2C[C@@H](OC(=O)N3Cc4cccc(F)c4C3)CN2C1=O` [DANOPREVIR], the “Ratio EC50” value in the assay with Hepatitis C virus [1] was 14.9; in the assay with Hepatitis C virus [2] it was 96; with Hepatitis C virus [4], 40; in the assay with Hepatitis C virus [5], 0.7; with Hepatitis C virus [6], 1.2; with Hepatitis C virus [9], 14. Moreover, the “Ratio EC50” value is on record as 89.3 with Hepatitis C virus [16]; 7.1 in the assay on Hepatitis C virus [17]; 55.7 in the assay with Hepatitis C virus [18]; 6.1 in the assay on Hepatitis C virus [19]; 0.9 with Hepatitis C virus [22]; 33 with Hepatitis C virus [23]. For the same compound, the EC50 in the assay on Hepatitis C virus [21] turned out to be 0.3 nM.

As to `CCC[C@H](NC(=O)[C@@H]1[C@H]2CCC[C@H]2CN1C(=O)[C@@H](NC(=O)[C@@H](NC(=O)c1cnccn1)C1CCCCC1)C(C)(C)C)C(=O)C(=O)NC1CC1` [TELAPREVIR], the “Ratio EC50” value was 0.2 with Hepatitis C virus [1]; 96.3 with Hepatitis C virus [2]; 19 in the assay with Hepatitis C virus [4]; 0.7 with Hepatitis C virus [5]; 0.1 in the assay with Hepatitis C virus [9]; 5.4 in the assay with Hepatitis C virus [16]. Moreover, the “Ratio EC50” value came to 63.1 in the assay with Hepatitis C virus [17], 3.3 with Hepatitis C virus [18], 1.3 in the assay with Hepatitis C virus [19] and 6.7 with Hepatitis C virus [22]. In the assay with Hepatitis C virus [21], this compound displayed an EC50 of 320 nM.
